OX1R antag-1: human HCRTR1 antagonism. inhibition, % at 5 µM. O43613. CHO/OX1R cells, Fluo-8 calcium fluorescence, orexin A. 0.43% of 330,000 active;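 active means inhibition above its plate's threshold, mean inhibition of all tested compounds on the plate plus 3 SD, cut at about 37% in these data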;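 further: 0% = orexin A challenge wells and 100% = SB-334867-A antagonist wells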
TAAR1 antagonist: antagonists of human TAAR1; Q96RJ0; CHO RD-HGA16 TAAR1, Fluo-8 calcium fluorescence, antagonist; inhibition, % at 3 µM; 1.5% of 360,000 active; AID 624466;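 active means inhibition above a per-plate cutoff, the mean inhibition of test compounds on that plate plus 3 SD, cut at about 49% in these data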;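 further: 0% = DMSO plus EC80 beta-PEA response and 100% = DMSO alone without agonist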
Target sequence (Q96RJ0 whole entry, looked up): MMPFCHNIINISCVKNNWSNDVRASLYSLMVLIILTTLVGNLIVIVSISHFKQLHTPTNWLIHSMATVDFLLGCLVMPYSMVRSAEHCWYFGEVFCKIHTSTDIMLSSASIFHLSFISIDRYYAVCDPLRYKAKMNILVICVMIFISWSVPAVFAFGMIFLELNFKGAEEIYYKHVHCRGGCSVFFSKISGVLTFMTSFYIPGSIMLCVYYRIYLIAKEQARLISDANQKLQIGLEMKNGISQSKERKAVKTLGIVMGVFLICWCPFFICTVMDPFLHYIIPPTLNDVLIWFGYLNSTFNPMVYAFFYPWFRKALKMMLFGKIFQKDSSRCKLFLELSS
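Material: RD-HGA16 CHO cells with stable hTAAR1 and Gα16; Dosing: single nominal final test compound concentration of 3 µM; Schedule: seeding 17-24 h prior, 75-min 37 °C, 30-min RT dye loading; Detection: kinetic Fluo-8 calcium fluorescence measurement; Measure: % inhibition from peak post-agonist over basal fluorescence ratio; Benchmarks: vehicle and agonist controls.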
TAAR1 ag: human TAAR1 agonism | Q96RJ0 | CHO RD-HGA16 TAAR1, Fluo-8 calcium fluorescence; vehicle wells 0%, saturating PEA agonist 100% | activation, % at 3 µM | 0.99% of 360,000 active | AID 624467;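 active means activation above the mean activation of all test compounds in the run plus 3 SD, cut at about 38% in these data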
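Assay system – CHO-derived RD-HGA16 cells with stable Gα16 and human TAAR1 · Compound dosing – one-point dosing at 3 µM (nominal) · Incubation – 17-24 h seeding, 75 min 37 °C dye, 30 min RT · Measured by – kinetic Fluo-8 calcium fluorescence · Control set – DMSO vehicle as 0%, PEA at EC100 as 100% · Repeats – single well for each compound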
CHO parental Ca: counter-screen for OX1R antagonists: effect in parental CHO cells; inhibition, % at 5.6 µM; 0.63% of 330,000 active; parental CHO-K1, ATP-induced calcium, Fluo-8 fluorescence;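 active means inhibition above that plate's mean sample inhibition plus 3 SD, cut at about 26% in these data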;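 further: 0% = ATP-challenged DMSO wells and 100% = DMSO wells without ATP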
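Measured by: calcium-sensitive Fluo-8 fluorescence / Test system: CHO parental line / Controls: ATP-challenged DMSO wells low, unchallenged DMSO wells high / Measure: % inhibition / Compound: single nominal dose of 5.6 µM per compound / Replicates: single well per compound, no replicates / Reagent: ATP as calcium-mobilizing challenge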
OX1R antag-2: antagonists of human orexin 1 receptor (OX1R) | inhibition, % at 6.6 µM | O43613 | 1.8% of 330,000 active | OX1R-expressing cells, FRET antagonist read-out; in the data active means inhibition mostly above about 38%, no sharp cut-off; inactive means mostly below about 40%;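 further: 0% = agonist challenge alone and 100% = reference antagonist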
GPR7 antagonist: human neuropeptides B/W receptor 1 antagonism; GPR7-expressing cells, fluorescence antagonist assay; inhibition, % at 4.4 µM; 1.1% of 290,000 active; in the data active means inhibition above about 16%, passing the limit was not always enough;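 further: cells stimulated with the agonist NPW; 0% = agonist with vehicle and 100% = vehicle without agonist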
Target sequence (P48145 whole entry, looked up): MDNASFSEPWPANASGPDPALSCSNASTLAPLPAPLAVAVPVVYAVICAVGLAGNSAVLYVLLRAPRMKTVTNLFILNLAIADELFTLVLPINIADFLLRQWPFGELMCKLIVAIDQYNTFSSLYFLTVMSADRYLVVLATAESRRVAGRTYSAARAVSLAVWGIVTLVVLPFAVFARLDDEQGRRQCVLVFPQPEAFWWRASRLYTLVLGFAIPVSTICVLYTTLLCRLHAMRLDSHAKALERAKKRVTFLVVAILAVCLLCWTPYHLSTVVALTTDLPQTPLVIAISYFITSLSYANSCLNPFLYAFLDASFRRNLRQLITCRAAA
An asterisk follows results filed as active; . = not tested or not shown. This is a sample that favours compounds with a hit; in the whole collection about 4.6% have one here.

SMILES	OX1R antag-1	TAAR1 antagonist	TAAR1 ag	CHO parental Ca	OX1R antag-2	GPR7 antagonist
Cc1ccc(S(=O)(=O)CC(N)=O)cc1	-7.2	-7.4	7.9	69.6*	25.8	-3.2
CC(=O)c1sc(N/N=C\c2ccccc2O)nc1C	-6.8	15.5	41.8*	5.4	51.0*	-7.4
COc1cc(-c2noc(-c3cccs3)n2)cc(OC)c1OC	-13.2	10.1	6.2	-23.7	48.3*	-7.1
CC(C)(C)c1ccc(Cn2cnc(-c3ccc([N+](=O)[O-])cc3)c2)cc1	-22.6	0.8	-1.1	42.3*	15.2	-2.6
CC(=O)NC(CC(=O)c1ccc([N+](=O)[O-])cc1)C(Cl)(Cl)Cl (centres undefined)	3.2	1.8	-0.2	-6.5	75.5*	-3.8
COc1ccccc1NC(=O)N1CCN(c2ccc(F)cc2)CC1	-14.9	-15.5	1.6	-15.0	25.8	-0.5
O=C1N[C@@H](c2ccccc2)COC(=O)[C@H](Cc2ccc(F)cc2)CC/C=C/C[C@@H]1CC(=O)N(CCO)Cc1ccccc1	3.5	42.8	7.3	-18.8	8.4	.
Cc1ccc(C)c(N2CCN(C(=O)C3CCCN(S(=O)(=O)c4c(C)noc4C)C3)CC2)c1 (centres undefined)	-31.1	52.5*	-1.4	-7.0	14.3	2.8
C#CCOCCOCCOCCNc1nc(N2CCN(C(=O)CCCCCCCCCCNC(=O)[C@H]([C@@H](C)CC)n3cc(CCCCCN)nn3)CC2)nc(N2CCN(C(=O)CCCCCCCCCCNC(=O)[C@H](CO)n3cc(CCCCCN)nn3)CC2)n1	21.3	.	.	68.0*	8.1	.
CCNC(=O)C1CC(=O)N(Cc2ccc3c(c2)OCO3)C(=Nc2ccc(OCC)cc2)S1 (centres undefined)	-5.8	11.1	8.1	-3.0	15.6	-2.3
CC1(C)CC(N=C2C([N+](=O)[O-])=CC=C3C2=NC2(CCCCC2)N3O)CC(C)(C)N1	-2.0	-10.8	2.8	7.8	74.2*	0.3
COc1cccc(C2=Cc3ccc(F)cc3C(CC(C)=O)N2c2ccc(C#CC3(O)CCCCC3)cc2)c1 (centres undefined)	.	12.0	1.3	.	.	.
CCOC(=O)c1sc(NC(=O)c2ccc(Br)o2)cc1C	-25.5	5.6	4.6	-19.4	45.3*	-5.0
O=Nc1c(O)n(Cc2ccc(Cl)c(Cl)c2)c2ccccc12	-4.2	-9.4	11.3	37.9*	20.9	-8.6
Cc1occc1C(=O)N/N=C/c1ccc(Cl)c([N+](=O)[O-])c1	10.3	1.9	9.0	-11.8	64.3*	-1.6
Cc1occc1-c1nnc(-c2cc([N+](=O)[O-])cc([N+](=O)[O-])c2)o1	-20.2	-4.2	11.4	-15.8	59.1*	-1.5
C/C(=N\NC(=O)C1CC1)c1ccc(N2CCOCC2)cc1	-0.5	-1.9	0.7	16.4	16.4	16.5*
O=C(N[C@H](C(=O)N1CCC[C@H]1C(=O)NCCc1ccccc1Cl)c1ccccc1)c1ccc(Cl)cc1Cl	.	35.6	29.5	.	.	.
CC(=O)NNC(=S)NC(=O)c1cccc([N+](=O)[O-])c1	14.7	-27.1	2.4	-0.2	34.3	0.4
O=C1c2c(O)cccc2Cc2cccc(O)c21	6.6	103.6*	-1.9	4.4	10.9	.
O=C(CNC(=O)c1ccco1)OCC(=O)c1ccc([N+](=O)[O-])cc1	-10.2	-2.2	-2.4	-6.8	41.1*	-9.4
CC(=O)n1c2ccccc2c2c1c1ccccc1n2C	-0.5	9.2	2.1	-20.1	60.9*	-9.4
CCc1cc(OCCCCNCc2ccccc2)ccc1Cl	-14.5	25.4	41.5*	-0.3	9.0	0.6
O=C(O)Cc1sc(NC2CCCCC2)nc1-c1ccc(Cl)cc1	15.8	-14.4	0.8	32.6*	5.6	19.1
CCOC(=O)C1=C(c2ccccc2)N=c2s/c(=C\c3ccc(O)cc3)c(=O)n2C1c1cccs1 (centres undefined)	6.6	43.9	6.5	-4.3	7.6	17.1
SMILES	OX1R antag-1	TAAR1 antagonist	TAAR1 ag	CHO parental Ca	OX1R antag-2	GPR7 antagonist
COc1cccc(C(=O)NC2CC3CCCC(C2)N3Cc2ccc(C)cc2)c1 (centres undefined)	-22.2	-7.4	2.4	-22.0	4.2	-14.3
Fc1ccccc1CNC(=S)NC1CCCCC1	.	-34.4	1.8	.	.	-13.2
Cn1c2ccccc2c(=O)c2cc(C#CC3=CCCCC3)ccc21	0.4	21.2	3.1	-29.4	36.8*	.
Cc1ccc(-c2ccc(CN3C(CC(C)C)C(=O)N(Cc4cn(CCC5OCCCO5)nn4)CCS3(=O)=O)cc2)cc1 (centres undefined)	.	58.2*	10.0	.	.	.
OCC[C@@H]1C[C@H](O)[C@@H](O)[C@@]2(OCCc3cc(C(F)(F)F)ccc32)O1	.	18.8	4.4	.	.	.
Cc1cc(C(=O)NC2CCCc3c2cnn3-c2cccc(C)c2C)no1 (centres undefined)	-4.9	13.9	1.4	6.6	23.0	-3.8
O=c1[nH]c(CN2CCc3ccccc3C2)nc2ccccc12	35.7	-0.4	6.7	-38.4	31.3	-2.2
COc1ccc(CCNC(=O)COc2ccc(S(=O)(=O)N3CCOCC3)cc2)cc1OC	14.7	16.6	0.6	-6.8	48.8*	-10.1
C[C@H]1CN(C(=O)OC(C)(C)C)CCN1c1ccc(N2CC[C@@H](O)C2)c(C#N)c1	.	-7.4	4.9	.	.	.
COc1ccc2sc3c(=O)[nH]c4ccccc4c3c2c1	3.5	-4.1	18.1	-17.8	38.9	1.9
Cc1cc(=O)oc2cc(OCc3ccc(C(=O)N4CCN(c5ccccc5)CC4)cc3)ccc12	-25.4	12.4	6.0	-14.7	10.4	-5.6
Cc1cc(C)cc(NC(=O)c2ccc(CSc3nnnn3C)cc2)c1	7.0	66.1*	19.7	-8.8	49.0*	-0.3
O=C(Nc1cccc(Cl)c1)c1ccccc1	-16.8	0.0	3.5	-10.2	10.6	.
CC1(C)CC(=O)C(C=NCC(N)=O)=C(O)C1	-5.5	-13.0	3.1	-10.0	4.1	-8.3
O=C(CN(Cc1ccco1)Cc1ccco1)Nc1cc(S(=O)(=O)N2CCCCC2)ccc1Cl	73.7*	36.1	6.7	47.6*	9.6	.
Fc1ccc(CCNC(=S)Nc2ccc(F)c(Cl)c2)cc1	29.7	22.8	12.8	31.9*	65.0	3.9
O=C(CCc1ccccc1)OCC(=O)c1cccc([N+](=O)[O-])c1	-8.4	-6.5	-1.4	-5.2	32.0	-19.7
CCCCNC(=O)C[C@H]1C[C@@]2(C(=O)OC)C(=C[C@H](C(C)(C)C)O[C@@H]2C)N(CCC2=CCCCC2)C1=O	.	-41.6	-2.5	.	.	.
CCCC1=NN2C(=N)/C(=C\c3cc(C)n(-c4cc(C)cc(C)c4)c3C)C(=O)N=C2S1	-23.5	53.2*	41.8*	-13.3	25.8	-7.7
Cc1nc(SCC(=O)c2cccs2)c2oc3ccccc3c2n1	-0.4	24.2	16.7	-13.1	72.9*	10.5
Cc1ccc2[nH]c3c(N4CCc5ccccc5C4)ncnc3c2c1	51.3*	35.7	12.9	64.3*	81.6*	13.2
Cc1ccc(CN2CCC=CS2(=O)=O)cc1	.	0.9	1.1	.	.	.
